{
  "source": "ChEMBL document CHEMBL5576114",
  "about": "“Inhibition of DXR in the MEP pathway with lipophilic N-alkoxyaryl FR900098 analogs” (RSC Med Chem, 2024)",
  "key": {"[1]": {"biological_target": "T1, 1-deoxy-D-xylulose 5-phosphate reductoisomerase, apicoplastic (Plasmodium falciparum (isolate 3D7), UniProt Q8IKG4)", "T1 sequence (Q8IKG4 whole entry)": "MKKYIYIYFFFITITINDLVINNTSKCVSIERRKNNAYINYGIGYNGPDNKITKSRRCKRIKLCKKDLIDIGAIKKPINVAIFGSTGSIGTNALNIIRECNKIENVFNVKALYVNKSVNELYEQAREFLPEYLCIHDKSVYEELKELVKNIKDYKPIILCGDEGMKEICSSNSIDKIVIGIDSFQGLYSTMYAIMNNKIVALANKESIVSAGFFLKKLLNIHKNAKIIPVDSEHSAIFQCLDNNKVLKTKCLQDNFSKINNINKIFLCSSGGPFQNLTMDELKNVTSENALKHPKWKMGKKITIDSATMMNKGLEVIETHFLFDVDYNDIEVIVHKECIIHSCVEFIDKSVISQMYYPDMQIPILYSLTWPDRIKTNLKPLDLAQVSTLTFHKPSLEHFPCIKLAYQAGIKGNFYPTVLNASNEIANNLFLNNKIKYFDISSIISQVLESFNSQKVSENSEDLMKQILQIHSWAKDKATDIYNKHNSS", "assay": "Inhibition of Plasmodium falciparum DXR"}, "[2]": {"biological_target": "T2, 1-deoxy-D-xylulose 5-phosphate reductoisomerase (Mycobacterium tuberculosis, UniProt P9WNS1)", "T2 sequence (P9WNS1 whole entry)": "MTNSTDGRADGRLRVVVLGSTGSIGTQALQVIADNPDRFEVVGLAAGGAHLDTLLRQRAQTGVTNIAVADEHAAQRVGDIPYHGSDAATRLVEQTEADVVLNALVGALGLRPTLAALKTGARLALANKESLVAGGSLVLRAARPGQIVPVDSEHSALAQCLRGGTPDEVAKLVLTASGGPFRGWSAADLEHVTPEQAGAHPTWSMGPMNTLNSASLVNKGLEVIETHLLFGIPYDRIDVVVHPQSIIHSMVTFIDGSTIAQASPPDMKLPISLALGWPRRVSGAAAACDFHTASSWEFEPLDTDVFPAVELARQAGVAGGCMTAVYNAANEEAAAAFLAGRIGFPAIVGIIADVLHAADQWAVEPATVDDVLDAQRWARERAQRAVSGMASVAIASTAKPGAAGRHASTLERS", "assay": "Inhibition of Mycobacterium tuberculosis DXR using DXP as substrate preincubated for 10 mins followed by NADPH addition and measured after 5 mins by spectrophotometric assay"}, "[3]": {"system": "Mycobacterium tuberculosis", "assay": "Antibacterial activity against Mycobacterium tuberculosis H37Rv assessed as reduction in bacterial growth", "assay_type": "functional"}, "[4]": {"system": "Mycobacterium tuberculosis", "assay": "Antibacterial activity against Mycobacterium tuberculosis H37Rv assessed as reduction in bacterial growth incubated for 2 weeks by macroscopic plate reader analysis", "assay_type": "functional", "details": "336 h", "summary_of_the_method": "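H37Rv grown in 7H9 broth with 0.08% NaCl, 0.4% glucose, 0.05% casitone and 0.05% tyloxapol, then diluted 1:500. Compounds were made as 20 mg/mL DMSO stocks and run as eleven 2-fold serial dilutions. Plates were held 2 weeks at 37 °C and MIC99 was read macroscopically. Three independent measurements.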"}, "[5]": {"biological_target": "T2, 1-deoxy-D-xylulose 5-phosphate reductoisomerase", "assay": "Inhibition of Mycobacterium tuberculosis DXR expressed in Escherichia coli BL21 CodonPlus (DE3)-RIL cells using DOXP as substrate in presence of NADPH by UV-visible spectrophotometry"}, "[6]": {"biological_target": "T3, 1-deoxy-D-xylulose 5-phosphate reductoisomerase, apicoplastic (Plasmodium falciparum (isolate 3D7)) (UniProt Q8IKG4)", "T3 sequence (whole entry)": "T1 sequence (Q8IKG4 whole entry)", "assay": "Inhibition of Plasmodium falciparum DXR expressed in Escherichia coli BL21 CodonPlus (DE3)-RIL cells using DOXP as substrate at 100 uM in presence of NADPH by UV-visible spectrophotometry relative to control", "summary_of_the_method": "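PfDXR single-point test at 100 µM inhibitor. Conditions: 0.86 µM IMAC-purified enzyme, 100 mM Tris pH 7.8, 25 mM MgCl2, 150 µM NADPH, 37 °C. Reaction was started with 144 µM DOXP, and NADPH oxidation was monitored at 340 nm. Percent remaining activity was reported; technical duplicates.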"}, "[7]": {"assay": "Cytotoxicity against human HepG2 cells assessed as reduction in cell viability after 24 hrs by Cell Titer Glo assay", "assay_type": "toxicity, cell-based", "summary_of_the_method": "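HepG2 cells in DMEM with 4 mM L-glutamine and 4.5 g/L glucose, trypsinized and plated from a 4×10^5 cells/mL suspension. Compounds were tested as two-fold dilutions from 100 to 0.1 µg/mL, with a DMSO-only control, in duplicate. After 24 h at 37 °C, 5% CO2, CellTiter-Glo luminescence was read after 20 min in the dark.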"}, "Plasmodium falciparum [8]": {"system": "Plasmodium falciparum", "assay": "Antiplasmodial activity against Plasmodium falciparum E1-C12 harboring with had1 mutation assessed as reduction in parasite growth by measuring DNA content after 3 days in presence of IPP by PicoGreen staining based FLUOstar omega microplate reader analysis", "assay_type": "functional, organism-based", "details": "time 3.0 day", "summary_of_the_method": "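IPP rescue in had1 E1-C12 parasites: 125 µM IPP was present for the whole assay. Cultures at 2% hematocrit in Albumax-supplemented RPMI, 5% O2/5% CO2, 37 °C, started at 0.5% parasitemia. Inhibitors were dosed at 1.2 nM–492.4 µM, and growth was read after 3 days by PicoGreen fluorescence. 4-parameter fit; duplicate wells, biological triplicates.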"}, "[9]": {"biological_target": "T4, 1-deoxy-D-xylulose 5-phosphate reductoisomerase (Mycobacterium tuberculosis) (UniProt P9WNS1)", "T4 sequence (whole entry)": "T2 sequence (P9WNS1 whole entry)", "assay": "Inhibition of Mycobacterium tuberculosis DXR expressed in Escherichia coli BL21 CodonPlus (DE3)-RIL cells using DOXP as substrate at 100 uM in presence of NADPH by UV-visible spectrophotometry relative to control", "summary_of_the_method": "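Recombinant MtbDXR (pET101/D-TOPO in E. coli BL21 CodonPlus (DE3)-RIL, IMAC-purified) at 0.89 µM in 100 mM MES pH 6.5, 25 mM MgCl2, 150 µM NADPH, 47 µM DOXP, 37 °C. Inhibitor was tested at a single 100 µM. NADPH oxidation was followed at 340 nm, and percent remaining activity was reported. Technical duplicates.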"}, "[10]": {"biological_target": "T1, 1-deoxy-D-xylulose 5-phosphate reductoisomerase, apicoplastic", "assay": "Inhibition of Plasmodium falciparum DXR expressed in Escherichia coli BL21 CodonPlus (DE3)-RIL cells using DOXP as substrate in presence of NADPH by UV-visible spectrophotometry"}, "Plasmodium falciparum [11]": {"system": "Plasmodium falciparum", "assay": "Antiplasmodial activity against Plasmodium falciparum 3D7 assessed as reduction in parasite growth by measuring DNA content after 3 days by PicoGreen staining based FLUOstar omega microplate reader analysis", "assay_type": "functional, organism-based", "details": "3D7, 72 h", "summary_of_the_method": "(§1)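 Asynchronous cultures in 2% hematocrit, RPMI-1640 complete medium with 0.5% Albumax, under 5% O2/5% CO2/90% N2 at 37 °C. Diluted to 0.5% parasitemia, inhibitors 1.2 nM to 492.4 µM added at start. Growth read after 3 days as DNA content by PicoGreen fluorescence (485/528 nm). IC50 from 4-parameter nonlinear regression; technical duplicate, biological triplicate.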"}, "Plasmodium falciparum [12]": {"system": "Plasmodium falciparum", "assay": "Antiplasmodial activity against Plasmodium falciparum E1-C12 harboring with had1 mutation assessed as reduction in parasite growth by measuring DNA content after 3 days by PicoGreen staining based FLUOstar omega microplate reader analysis", "assay_type": "functional, organism-based", "details": "time 3.0 day", "summary_of_the_method": "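E1-C12 (had1) parasites, asynchronous, at 2% hematocrit in RPMI-1640/0.5% Albumax with hypoxanthine, under 5% O2/5% CO2/90% N2 at 37 °C. Started at 0.5% parasitemia and dosed at 1.2 nM–492.4 µM. After 3 days, DNA was stained with PicoGreen (ex 485/em 528). IC50 came from a 4-parameter fit; technical duplicates, biological triplicates.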"}, "Plasmodium falciparum [13]": {"system": "Plasmodium falciparum", "assay": "Antiplasmodial activity against Plasmodium falciparum", "assay_type": "functional, organism-based", "summary_of_the_method": "as §1"}},
  "note": "Activity calls are given as the source filed them. The rule behind the calls is not given here.",
  "data": [
    {"molecule": "CC(=O)N(O)CCCP(=O)(O)O", "note": "[FR-900098]", "values": [
      {"measurement": "IC50", "setting": "[1]", "value": 0.022, "unit": "µM"},
      {"measurement": "IC50", "setting": "[2]", "value": 2.91, "unit": "µM"},
      {"measurement": "MIC", "setting": "[3]", "value": "> 500", "unit": "mg/L"}
    ]},
    {"molecule": "CC(=O)N(CCC(c1ccc(Cl)c(Cl)c1)P(=O)(O)O)OC(C)c1ccc(F)cc1", "note": "(stereo not drawn)", "values": [
      {"measurement": "MIC", "setting": "[4]", "value": "> 200", "unit": "µM"},
      {"measurement": "IC50", "setting": "[5]", "value": 4.78, "unit": "µM"},
      {"measurement": "inhibition", "setting": "[6]", "value": "> 90", "unit": "%"},
      {"measurement": "IC50 at 24 h", "setting": "[7]", "value": "> 200", "unit": "µM"},
      {"measurement": "Activity", "setting": "Plasmodium falciparum [8]", "value": "inactive"},
      {"measurement": "inhibition", "setting": "[9]", "value": "> 90", "unit": "%"},
      {"measurement": "IC50", "setting": "[10]", "value": 0.47, "unit": "µM"},
      {"measurement": "IC50", "setting": "Plasmodium falciparum [11]", "value": 2.42, "unit": "µM"},
      {"measurement": "Activity", "setting": "Plasmodium falciparum [12]", "value": "Active"}
    ]},
    {"molecule": "COc1ccc(C(C)ON(CCC(c2ccc(Cl)c(Cl)c2)P(=O)(O)O)C(C)=O)cc1", "note": "(stereo not drawn)", "values": [
      {"measurement": "MIC", "setting": "[4]", "value": "> 98", "unit": "µM"},
      {"measurement": "IC50", "setting": "[5]", "value": 0.78, "unit": "µM"},
      {"measurement": "inhibition", "setting": "[6]", "value": "> 90", "unit": "%"},
      {"measurement": "IC50 at 24 h", "setting": "[7]", "value": "> 200", "unit": "µM"},
      {"measurement": "Activity", "setting": "Plasmodium falciparum [8]", "value": "inactive"},
      {"measurement": "inhibition", "setting": "[9]", "value": "> 90", "unit": "%"},
      {"measurement": "IC50", "setting": "[10]", "value": 0.11, "unit": "µM"},
      {"measurement": "IC50", "setting": "Plasmodium falciparum [11]", "value": 0.3, "unit": "µM"},
      {"measurement": "Activity", "setting": "Plasmodium falciparum [12]", "value": "Active"}
    ]},
    {"molecule": "O=CN(O)CCCP(=O)(O)O", "note": "[FOSMIDOMYCIN]", "values": [
      {"measurement": "IC50", "setting": "Plasmodium falciparum [13]", "value": 1.02, "unit": "µM"},
      {"measurement": "MIC", "setting": "[3]", "value": "> 500", "unit": "mg/L"}
    ]}
  ]
}
